This is an account of results in paper PMC2923816 (Bioorganic & medicinal chemistry letters, 2010).

Read-outs that look alike come from different tables or passages of the source.

One assay has as its target T1, human haspin kinase (Homo sapiens, UniProt Q8TF76).
T1 sequence (Q8TF76 1-798): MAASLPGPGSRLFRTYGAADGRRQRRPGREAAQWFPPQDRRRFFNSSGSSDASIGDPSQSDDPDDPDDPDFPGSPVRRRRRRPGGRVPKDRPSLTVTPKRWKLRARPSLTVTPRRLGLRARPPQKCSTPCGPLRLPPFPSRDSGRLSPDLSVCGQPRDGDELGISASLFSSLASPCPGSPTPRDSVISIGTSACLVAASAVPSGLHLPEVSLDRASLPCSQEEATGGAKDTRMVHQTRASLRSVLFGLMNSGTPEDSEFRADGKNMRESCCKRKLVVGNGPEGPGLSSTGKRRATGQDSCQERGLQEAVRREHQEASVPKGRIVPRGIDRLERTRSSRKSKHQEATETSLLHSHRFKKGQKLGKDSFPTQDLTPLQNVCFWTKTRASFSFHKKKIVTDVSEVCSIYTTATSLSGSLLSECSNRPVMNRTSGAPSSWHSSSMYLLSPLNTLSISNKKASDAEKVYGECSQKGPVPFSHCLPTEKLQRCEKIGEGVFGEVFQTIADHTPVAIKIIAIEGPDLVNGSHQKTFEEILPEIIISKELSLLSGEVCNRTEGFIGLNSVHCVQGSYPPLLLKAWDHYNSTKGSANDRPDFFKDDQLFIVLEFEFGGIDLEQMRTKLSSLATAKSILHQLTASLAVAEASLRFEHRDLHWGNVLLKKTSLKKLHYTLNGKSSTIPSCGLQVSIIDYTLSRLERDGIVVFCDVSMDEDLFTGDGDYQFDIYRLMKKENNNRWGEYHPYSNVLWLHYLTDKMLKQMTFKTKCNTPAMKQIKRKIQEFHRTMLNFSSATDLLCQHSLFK
In words: haspin kinase TR-FRET assay. Type of assay: biochemical. An outline of the steps:
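Human haspin activity measured by TR-FRET at varying test compound concentrations to give IC50, using the HTS format: histone H3 peptide substrate, with phosphorylated product (H3T3ph) detected by a europium-labelled phosphospecific monoclonal antibody. For the selectivity ratio, DYRK2 was assayed by 33P incorporation into Woodtide peptide with human N-terminal GST-fused DYRK2 and γ33P-ATP.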

Another assay addresses T2, human DYRK2 (Homo sapiens, UniProt Q92630).
T2 sequence (Q92630 1-601): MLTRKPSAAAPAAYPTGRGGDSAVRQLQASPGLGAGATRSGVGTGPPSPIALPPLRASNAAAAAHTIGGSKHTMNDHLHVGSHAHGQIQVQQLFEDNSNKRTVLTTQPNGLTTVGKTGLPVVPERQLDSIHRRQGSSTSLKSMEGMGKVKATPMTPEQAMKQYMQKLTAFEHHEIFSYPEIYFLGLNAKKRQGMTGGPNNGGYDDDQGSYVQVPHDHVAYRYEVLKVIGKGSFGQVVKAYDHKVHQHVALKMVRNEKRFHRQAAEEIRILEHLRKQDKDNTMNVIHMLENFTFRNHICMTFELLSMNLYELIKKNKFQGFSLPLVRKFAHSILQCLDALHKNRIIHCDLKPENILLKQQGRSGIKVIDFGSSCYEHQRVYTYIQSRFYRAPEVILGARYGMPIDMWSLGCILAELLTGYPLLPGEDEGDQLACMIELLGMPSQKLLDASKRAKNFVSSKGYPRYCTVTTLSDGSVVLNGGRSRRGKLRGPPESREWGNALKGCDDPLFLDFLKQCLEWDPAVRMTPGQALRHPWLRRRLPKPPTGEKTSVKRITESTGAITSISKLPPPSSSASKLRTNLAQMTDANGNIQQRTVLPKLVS
The experiment in a line: DYRK2 kinase 33P-incorporation into Woodtide peptide. Type of assay: biochemical. Particulars: read-out: IC50 DYRK2, Woodtide substrate.

The mark [1] stands for this setting: read-out: IC50 haspin, TR-FRET assay.

Turning to `COc1ccc2nc3ccc(OC)cc3c(SCCCN3C(=O)c4ccccc4C3=O)c2c1` [Compound 41], the IC50 at human haspin kinase (setting [1]) was determined as 2100 nM.

Regarding `COc1ccc2nc3ccc(Cl)cc3c(SCCCN)c2c1` [Compound 33], the “selectivity for haspin over DYRK2” value on human haspin kinase (ratio of IC50 values) is given as 180 fold. Moreover, the figures for the IC50 at human haspin kinase (setting [1]), at human haspin kinase (read-out: haspin IC50) and at human DYRK2 were 55 nM, less than 60 nM and 9900 nM, respectively.

In general, IC50 refers to the concentration needed to halve the response being measured.
